The values below come from ChEMBL document CHEMBL1777741, “Design of a potent, soluble glucokinase activator with increased pharmacokinetic half-life” (Bioorg Med Chem Lett, 2011).

Converted amounts (≈) assume the structure as drawn. Some results are limits rather than exact numbers.

One series can be described thus: in vitro. The settings on record: rat, plasma.
A short description of the next series: in vivo. The settings on record: CR-Han Wistar, rat, iv, 1 mg/kg.
For another series, the target named is T1, Hexokinase-4 (Homo sapiens, UniProt P35557).
T1 sequence (P35557 whole entry): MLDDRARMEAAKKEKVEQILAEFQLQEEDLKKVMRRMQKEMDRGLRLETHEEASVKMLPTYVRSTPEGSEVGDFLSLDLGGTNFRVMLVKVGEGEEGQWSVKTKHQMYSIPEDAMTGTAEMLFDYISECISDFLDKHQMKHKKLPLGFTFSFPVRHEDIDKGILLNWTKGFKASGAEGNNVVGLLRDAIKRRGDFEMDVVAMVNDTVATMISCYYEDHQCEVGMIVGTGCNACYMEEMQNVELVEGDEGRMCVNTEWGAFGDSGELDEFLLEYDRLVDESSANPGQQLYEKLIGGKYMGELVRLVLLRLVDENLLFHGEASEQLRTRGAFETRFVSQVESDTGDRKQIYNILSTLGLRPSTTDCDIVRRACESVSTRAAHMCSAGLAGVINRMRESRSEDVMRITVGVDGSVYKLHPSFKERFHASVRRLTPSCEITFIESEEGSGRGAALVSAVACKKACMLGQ
Briefly: Activation of His-tagged recombinant glucokinase expressed in Escherichia coli using [14C]-glucose substrate by […].

Series [1] in a line: Percentage unbound in human plasma. The series is classed as ADME, cell-free. The essentials: (§1)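 Unbound fraction in plasma was measured by equilibrium dialysis and reported as percentage free.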
A short description of series [2]: Intrinsic clearance in rat hepatocytes measured per 10^6 cells. The series is classed as ADME, cell-based, Liver, Hepatocyte.
Series [3] is described as follows: Half life in dog. The settings on record: in vivo. The series is classed as ADME, organism-based, Canis lupus familiaris.
Series [4] can be described thus: Solubility of the compound. The series is classed as physicochemical.
A short description of series [5]: Clearance in dog. The series is classed as ADME, organism-based, Canis lupus familiaris. The settings on record: in vivo.
A short description of series [6]: Bioavailability in rat. The note with it: in vivo. It is filed as ADME, organism-based.
A short description of series [7]: Intrinsic clearance in dog hepatocytes measured per 10^6 cells. It is filed as ADME, cell-based, Canis lupus familiaris, Liver, Hepatocyte.
Series [8] can be described thus: Bioavailability in dog. It is filed as ADME, organism-based, Canis lupus familiaris. The note with it: in vivo.
Series [9] can be described thus: Percentage unbound in dog plasma. The series is classed as ADME, cell-free, Canis lupus familiaris. In outline: as §1
A short description of series [10]: Half life in rat. It is filed as ADME, organism-based. The settings on record: in vivo.
Series [11] can be described thus: Intrinsic clearance in human hepatocytes measured per 10^6 cells. The series is classed as ADME, cell-based, Liver, Hepatocyte.

Consider `COC[C@H](C)Oc1cc(OC[C@H](C)c2ccccc2)cc(C(=O)Nc2ccc(C(=O)O)cn2)c1`, for which the fraction unbound in the series “in vitro” is 0.0033. Moreover, in “in vivo”, the clearance was 2.9 mL/min/kg. Also, the half-maximal effective concentration (EC50) on Hexokinase-4 turned out to be 70 nM.

Regarding `COC[C@H](C)Oc1cc(O[C@@H](C)Cc2cc(F)cc(F)c2)cc(C(=O)Nc2ccc(C(=O)O)cn2)c1`, the free fraction (fraction unbound) in “in vitro” turned out to be 0.001. Also, the clearance in “in vivo” worked out at 1.1 mL/min/kg.

In the series “in vitro”, `COC[C@H](C)Oc1cc(Oc2cccc(F)c2)cc(C(=O)Nc2ccc(C(=O)O)cn2)c1` had a free fraction (fraction unbound) of 0.0021. Also, the clearance in the series “in vivo” worked out at 0.2 mL/min/kg. The EC50 at Hexokinase-4 turned out to be 180 nM.

`CC(C)Oc1cc(O[C@@H](C)Cc2ccccc2)cc(C(=O)Nc2ccc(C(=O)O)cn2)c1` came in with a fraction unbound in “in vitro” of 0.0023. For the same compound, the clearance in the series “in vivo” was determined as 3.3 mL/min/kg.

In “in vitro”, `COC[C@H](C)Oc1cc(O[C@@H](C)Cc2ccc(Cl)o2)cc(C(=O)Nc2ccc(C(=O)O)cn2)c1` displayed a fraction unbound of 0.0025. In the series “in vivo”, this compound gave a clearance of 1.6 mL/min/kg. Moreover, at Hexokinase-4, the EC50 worked out at 30 nM.

In “in vitro”, `COCC(C)(C)Oc1cc(O[C@@H](C)Cc2ccccc2)cc(C(=O)Nc2ccc(C(=O)O)cn2)c1` displayed a fraction unbound of 0.0042. The EC50 at Hexokinase-4 is above 10000 nM.

`COC[C@H](C)Oc1cc(Oc2ccc(S(C)(=O)=O)cc2)cc(C(=O)Nc2ccc(C(=O)O)cn2)c1` yielded a free fraction (fraction unbound) in “in vitro” of 0.0738. The same compound registered a clearance in the series “in vivo” of 8.2 mL/min/kg. For the same compound, the EC50 on Hexokinase-4 is 60 nM.

`COC[C@H](C)Oc1cc(Oc2cccc(Cl)c2)cc(C(=O)Nc2ccc(C(=O)O)cn2)c1` registered a fraction unbound in “in vitro” of 0.0016. Also, in “in vivo”, the clearance is 0.8 mL/min/kg. Also, the EC50 on Hexokinase-4 is 110 nM.

`COC[C@H](C)Oc1cc(Oc2cccc(N(C)C)c2)cc(C(=O)Nc2ccc(C(=O)O)cn2)c1` showed a fraction unbound in “in vitro” of 0.0122. Also, at Hexokinase-4, the EC50 was found to be 400 nM.

For the compound `CC(C)Oc1cc(O[C@@H](C)c2ccccc2)cc(C(=O)Nc2ccc(C(=O)O)cn2)c1`, the fraction unbound in “in vitro” was found to be 0.0035. In “in vivo”, this compound showed a clearance of 0.6 mL/min/kg. Further, the EC50 on Hexokinase-4 is 150 nM.

The compound `COC[C@H](C)Oc1cc(Oc2ccc(OC)cc2)cc(C(=O)Nc2ccc(C(=O)O)cn2)c1` came in with a fraction unbound in “in vitro” of 0.0069. The same compound registered a clearance in the series “in vivo” of 3.2 mL/min/kg. On Hexokinase-4, the EC50 was found to be 60 nM.

For `COC[C@H](C)Oc1cc(Oc2cc(F)cc(F)c2)cc(C(=O)Nc2ccc(C(=O)O)cn2)c1`, the results for the fraction unbound (in series [1]; in the series “in vitro”; in series [9]) were 0.0055, 0.0023 and 0.0159, respectively. Further, the hepatocyte CLint in [2], in series [7] and in series [11] was below 1 µL/min/1e6 cells in each case. For the same compound, the half-life in series [3] was 4.9 h; in [10] it was 15.8 h. Besides, the solubility in series [4] was determined as 841 µM (≈ 386 µg/mL). Moreover, the clearance stood at 5.2 mL/min/kg in series [5] and 0.1 mL/min/kg in “in vivo”. Moreover, the figures for the bioavailability in [6] and in [8] were 97% and above 100%, respectively. On Hexokinase-4, the concentration for a half-maximal effect (EC50) stood at 90 nM.

In the series “in vitro”, `CC(C)Oc1cc(OC2Cc3ccccc3C2)cc(C(=O)Nc2ccc(C(=O)O)cn2)c1` registered a fraction unbound of 0.001. In “in vivo”, the clearance is 1.6 mL/min/kg. In addition, the EC50 at Hexokinase-4 came to 100 nM.

For `COC[C@H](C)Oc1cc(O[C@@H](C)Cc2ccccc2)cc(C(=O)Nc2ccc(C(=O)O)cn2)c1`, the fraction unbound in [1] came to 0.0044; in “in vitro” it was 0.004; in series [9], 0.0146. Also, the hepatocyte CLint in [2], in series [7] and in series [11] was below 1 µL/min/1e6 cells each time. Besides, the half-life is 1.4 h in [3] and 4.5 h in series [10]. This compound also came in with a clearance in “in vivo” of 1.9 mL/min/kg.

Regarding `CC(C)Oc1cc(Oc2ccccc2)cc(C(=O)Nc2ccc(C(=O)O)cn2)c1`, in the series “in vitro”, the fraction unbound amounted to 0.0021. Further, the clearance in “in vivo” came out at 0.2 mL/min/kg.

Take `COC[C@H](C)Oc1cc(O[C@@H](C)Cc2ccc(F)cc2)cc(C(=O)Nc2ccc(C(=O)O)cn2)c1`: the fraction unbound in the series “in vitro” amounted to 0.0025. Moreover, in “in vivo”, the clearance came to 1 mL/min/kg. In addition, the EC50 at Hexokinase-4 was 40 nM.

As for `COC[C@H](C)Oc1cc(Oc2ccccc2)cc(C(=O)Nc2ccc(C(=O)O)cn2)c1`, the fraction unbound in “in vitro” was determined as 0.0055. In “in vivo”, this compound returned a clearance of 0.4 mL/min/kg. For the same compound, the EC50 on Hexokinase-4 turned out to be 160 nM.

In the series “in vitro”, `COC[C@H](C)Oc1cc(O[C@@H](C)Cc2ccccc2OC)cc(C(=O)Nc2ccc(C(=O)O)cn2)c1` showed a fraction unbound of 0.0042. For the same compound, the clearance in the series “in vivo” was determined as 6.1 mL/min/kg.

Compound `C[C@@H](Cc1ccccc1)Oc1cc(OC2CCOCC2)cc(C(=O)Nc2ccc(C(=O)O)cn2)c1` showed a fraction unbound in the series “in vitro” of 0.0109. Moreover, the EC50 on Hexokinase-4 was above 10000 nM.

In the series “in vitro”, `COC[C@H](C)Oc1cc(Oc2ccc(Cl)cc2)cc(C(=O)Nc2ccc(C(=O)O)cn2)c1` had a fraction unbound of 0.0012. The clearance in “in vivo” worked out at 0.9 mL/min/kg.
